Assays:
Hepatocyte = assay: Drug level in rat hepatocytes treated with [14C]-rivoglitazone at 30 uM after 3 hrs by radio-HPLC/LC-MS/MS analysis in presence of UDPGA, UDPGA/SAM and NADPH-generating system; type: ADME, cell-based
Cytochrome P450 2C8 = target: T1, Cytochrome P450 2C8 (Homo sapiens, UniProt P10632); assay: Activity of human CYP2C8 expressed in microsomes isolated from baculovirus infected insect cell assessed as enzyme-mediated compound formation treated with [14C]-rivoglitazone at 20 uM after 2 hrs by radio-HPLC/LC-MS/MS analysis in presence of NADPH-generating system; type: ADME
T1 sequence (P10632 whole entry): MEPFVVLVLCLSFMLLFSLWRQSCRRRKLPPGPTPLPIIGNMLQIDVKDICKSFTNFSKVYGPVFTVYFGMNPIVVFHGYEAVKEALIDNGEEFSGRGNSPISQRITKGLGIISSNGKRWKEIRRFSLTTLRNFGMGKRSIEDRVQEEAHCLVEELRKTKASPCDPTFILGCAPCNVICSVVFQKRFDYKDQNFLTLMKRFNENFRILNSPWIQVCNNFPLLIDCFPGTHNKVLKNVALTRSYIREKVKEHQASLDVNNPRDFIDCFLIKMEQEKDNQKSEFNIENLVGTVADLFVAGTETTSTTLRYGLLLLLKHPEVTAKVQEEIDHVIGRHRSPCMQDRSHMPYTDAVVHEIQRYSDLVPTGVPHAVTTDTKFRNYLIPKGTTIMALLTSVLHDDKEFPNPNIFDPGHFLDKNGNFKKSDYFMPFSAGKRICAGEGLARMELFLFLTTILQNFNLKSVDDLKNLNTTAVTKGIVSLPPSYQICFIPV
In short: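 Baculovirus/insect-cell microsomes expressing single human CYPs, 1 mg/ml protein, with 50 mM potassium phosphate (pH 7.4) or 100 mM Tris-HCl (pH 7.5). NADPH-generating system: 2 mM NADP⁺, 20 mM glucose 6-phosphate, 2 units/ml G6PDH, 10 mM MgCl₂. [¹⁴C]rivoglitazone at 20 μM, 2 h at 37°C with shaking. Control used insect-cell control supersomes. Stopped with acetonitrile; supernatant concentrated under nitrogen; metabolites analysed by radio-HPLC, LC-MS and LC-MS/MS.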

Cytochrome P450 2C9 [1] = target: T2, Cytochrome P450 2C9 (Homo sapiens, UniProt P11712); assay: (§1) Activity of human CYP2C9 expressed in microsomes isolated from baculovirus infected insect cell assessed as enzyme-mediated 5-(4-((6-hydroxy-1-methyl-1H-benzo[d]imidazol-2-yl)methoxy)benzyl)thiazolidine-2,4-dione formation at 20 uM after 2 hrs by radio-HPLC/LC-MS/MS analysis in presence of NADPH-generating system and NADPH-generating system/SAM; type: ADME
Cytochrome P450 2C9 [2] = target: T2, Cytochrome P450 2C9; assay: as §1, with “5-(4-((6-methoxy-1H-benzo[d]imidazol-2-yl)methoxy)benzyl)thiazolidine-2,4-dione” for “5-(4-((6-hydroxy-1-methyl-1H-benzo[d]imidazol-2-yl)methoxy)benzyl)thiazolidine-2,4-dione”; type: ADME
[3] = Drug metabolism in rat hepatocytes assessed as formation of 2-hydroxy-3-(4-((6-methoxy-1-methyl-1H-benzo[d]imidazol-2-yl)methoxy)phenyl)propanamide at 30 uM after 3 hrs by radio-HPLC/LC-MS/MS analysis in presence of NADPH-generating system and NADPH-generating system/SAM; type: ADME, cell-based, Hepatocyte
Cytochrome P450 2C9 [4] = target: T2, Cytochrome P450 2C9; assay: Activity of human CYP2C9 expressed in microsomes isolated from baculovirus infected insect cell assessed as enzyme-mediated 3-(4-((6-methoxy-1-methyl-1H-benzo[d]imidazol-2-yl)methoxy)phenyl)-2-(methylsulfinyl)propanamide formation at 20 uM after 2 hrs by radio-HPLC/LC-MS/MS analysis in presence of NADPH-generating system/SAM; type: ADME
Liver microsome [5] = assay: Drug metabolism in Sprague-Dawley rat liver microsomes assessed as formation of 2-mercapto-3-(4-((6-methoxy-1-methyl-1H-benzo[d]imidazol-2-yl)methoxy)phenyl)propanamide at 20 uM after 2 hrs by radio-HPLC/LC-MS/MS analysis in presence of NADPH-generating system and NADPH-generating system/SAM; type: ADME
[6] = Drug metabolism in human hepatocytes assessed as formation of 2-mercapto-3-(4-((6-methoxy-1-methyl-1H-benzo[d]imidazol-2-yl)methoxy)phenyl)propanamide at 30 uM after 3 hrs by radio-HPLC/LC-MS/MS analysis in presence of NADPH-generating system and NADPH-generating system/SAM; type: ADME, cell-based, Hepatocyte
Liver microsome [7] = assay: Drug metabolism in Sprague-Dawley rat liver microsomes assessed as formation of 5-(4-((6-hydroxy-1-methyl-1H-benzo[d]imidazol-2-yl)methoxy)benzyl)thiazolidine-2,4-dione at 20 uM after 2 hrs by radio-HPLC/LC-MS/MS analysis in presence of NADPH-generating system and NADPH-generating system/SAM; type: ADME
Cytochrome P450 2D6 = Cytochrome P450 2D6 (Homo sapiens, UniProt P10635); assay: Activity of human CYP2D6 expressed in microsomes isolated from baculovirus infected insect cell assessed as enzyme-mediated (2S,3S,4S,5R,6R)-6-((1-carboxy-2-(4-((6-methoxy-1-methyl-1H-benzo[d]imidazol-2-yl)methoxy)phenyl)ethylthio)carbonylamino)-3,4,5-trihydroxytetrahydro-2H-pyran-2-carboxylic acid formation at 20 uM after 2 hrs by radio-HPLC/LC-MS/MS analysis in presence of NADPH-generating system/SAM; type: ADME
[8] = target: T3, UDP-glucuronosyltransferase 1A10 (Homo sapiens, UniProt Q9HAW8); assay: Activity of human UGT1A10 expressed in microsomes isolated from baculovirus infected insect cell assessed as enzyme-mediated (2S,3S,4S,5R,6R)-3,4,5-trihydroxy-6-(5-(4-((6-methoxy-1-methyl-1H-benzo[d]imidazol-2-yl)methoxy)benzyl)-2,4-dioxothiazolidin-3-yl)tetrahydro-2H-pyran-2-carboxylic acid formation at 20 uM after 4 hrs by radio-HPLC/LC-MS/MS analysis in presence of UDPGA; type: ADME
T3 sequence (Q9HAW8 whole entry): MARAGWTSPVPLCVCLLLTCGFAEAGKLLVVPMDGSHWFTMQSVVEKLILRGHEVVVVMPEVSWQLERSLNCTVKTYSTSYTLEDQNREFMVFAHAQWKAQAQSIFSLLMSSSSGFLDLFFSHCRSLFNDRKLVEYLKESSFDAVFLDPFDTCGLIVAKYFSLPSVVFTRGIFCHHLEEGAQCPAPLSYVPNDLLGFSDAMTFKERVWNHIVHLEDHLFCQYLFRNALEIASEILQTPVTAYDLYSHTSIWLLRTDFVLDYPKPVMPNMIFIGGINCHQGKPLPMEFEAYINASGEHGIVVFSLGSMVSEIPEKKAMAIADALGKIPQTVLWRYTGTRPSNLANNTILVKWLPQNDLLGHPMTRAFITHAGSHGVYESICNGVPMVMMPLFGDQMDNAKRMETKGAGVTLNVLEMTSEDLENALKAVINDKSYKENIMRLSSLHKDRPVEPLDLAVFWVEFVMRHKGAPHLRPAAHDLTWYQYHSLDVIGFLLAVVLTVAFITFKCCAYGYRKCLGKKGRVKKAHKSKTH
In short: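 Alamethicin (50 μg/mg protein, 15 min on ice) pretreated expressed human UGT microsomes (1 mg/ml protein) from baculovirus-infected insect cells. Incubation with [¹⁴C]rivoglitazone (20 μM) in 100 mM Tris-HCl (pH 7.5) with 10 mM MgCl₂, started by 5 mM UDPGA, 4 h at 37°C with shaking. UGT insect-cell control supersomes were run alongside. Acetonitrile stop, concentrated supernatant analysed by radio-HPLC, LC-MS and LC-MS/MS.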

T2 sequence (P11712 whole entry): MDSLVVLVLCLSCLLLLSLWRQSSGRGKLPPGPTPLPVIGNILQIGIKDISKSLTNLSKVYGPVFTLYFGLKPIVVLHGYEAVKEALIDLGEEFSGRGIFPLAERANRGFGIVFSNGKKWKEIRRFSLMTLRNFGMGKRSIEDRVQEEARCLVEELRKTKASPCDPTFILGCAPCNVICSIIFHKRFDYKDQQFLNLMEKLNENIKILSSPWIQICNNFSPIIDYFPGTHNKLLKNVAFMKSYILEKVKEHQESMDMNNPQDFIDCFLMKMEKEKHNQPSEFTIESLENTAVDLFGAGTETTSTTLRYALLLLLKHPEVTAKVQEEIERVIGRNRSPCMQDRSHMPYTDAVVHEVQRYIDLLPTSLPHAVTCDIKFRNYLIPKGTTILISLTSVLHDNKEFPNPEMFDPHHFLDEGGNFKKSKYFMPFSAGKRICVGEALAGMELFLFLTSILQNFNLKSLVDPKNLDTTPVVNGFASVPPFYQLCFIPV
Chain of Cytochrome P450 2D6 (P10635 whole entry): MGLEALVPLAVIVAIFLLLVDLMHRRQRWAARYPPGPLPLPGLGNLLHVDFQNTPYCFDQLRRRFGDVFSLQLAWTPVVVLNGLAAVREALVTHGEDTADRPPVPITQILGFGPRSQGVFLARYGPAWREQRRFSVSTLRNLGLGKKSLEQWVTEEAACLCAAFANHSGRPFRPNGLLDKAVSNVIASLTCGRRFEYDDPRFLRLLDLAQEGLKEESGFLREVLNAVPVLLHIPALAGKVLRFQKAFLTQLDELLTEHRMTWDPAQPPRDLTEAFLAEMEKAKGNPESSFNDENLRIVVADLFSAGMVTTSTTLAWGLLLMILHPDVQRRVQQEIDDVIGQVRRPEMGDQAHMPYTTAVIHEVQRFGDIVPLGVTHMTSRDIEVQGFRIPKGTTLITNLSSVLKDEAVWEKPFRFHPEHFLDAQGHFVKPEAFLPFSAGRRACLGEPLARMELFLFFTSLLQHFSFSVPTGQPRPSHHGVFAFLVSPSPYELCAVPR

Row | Compound | Drug metabolism (Hepatocyte) | Drug metabolism (Cytochrome P450 2C8) | Drug metabolism (Cytochrome P450 2C9 [1]) | Drug metabolism (Cytochrome P450 2C9 [2]) | Drug metabolism [3] | Drug metabolism (Cytochrome P450 2C9 [4]) | Drug metabolism (Liver microsome [5]) | Drug metabolism [6] | Drug metabolism (Liver microsome [7]) | Drug metabolism (Cytochrome P450 2D6) | Drug metabolism [8]
1 | COc1ccc2nc(COc3ccc(CC(S)C(=O)O)cc3)n(C)c2c1 (stereo unspecified) | metabolite_not_detected | metabolite_detected |  |  |  |  |  |  |  |  | 
2 | COc1ccc2nc(COc3ccc(C[14CH]4SC(=O)NC4=O)cc3)n(C)c2c1.Cl (racemic) |  |  | metabolite_detected | metabolite_detected | metabolite_not_detected | metabolite_not_detected | metabolite_detected | metabolite_not_detected | metabolite_detected | metabolite_not_detected | metabolite_not_detected
